# Sampled rows, rich in hits. Any-hit rate of the full collection: about 1.8%.
# CAL PDZ FP-1: untagged CAL PDZ binding inhibitors, primary screen, biochemical, fluorescence polarization, HTS; Golgi-associated PDZ and coiled-coil motif-containing protein (Homo sapiens), Q9HD26; purified CAL PDZ, TMR-peptide fluorescence polarization, 1 h; inhibition, % at 24.9 µM; 300,000 tested, 0.92% active; AID 602252, 2012;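 active = mean inhibition of at least 30% with at least half of replicates also reaching 30%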;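 note: 0% = DMSO neutral control and 100% = excess unlabeled competitor peptide PRC23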
# DDE Tn6 FP inh: inhibitors of Tn6 peptide binding to fibrin DD(E), primary screen, biochemical, fluorescence polarization, human fibrin, Tn6 probe | 370,000 tested, 0.21% active | Fibrinogen beta chain (Homo sapiens), P02675 | Fibrin DD(E) TRITC-Tn6 fluorescence polarization displacement | inhibition, % at 8.3 µM | AID 720509, 2013;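 active = inhibition above a per-campaign cutoff: mean of compounds within control limits plus 3 SD, cut at about 15% in these data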;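 note: 0% = median of all compound wells on the plate and 100% = blocking peptide control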
# Target sequence (P02675 whole entry, looked up): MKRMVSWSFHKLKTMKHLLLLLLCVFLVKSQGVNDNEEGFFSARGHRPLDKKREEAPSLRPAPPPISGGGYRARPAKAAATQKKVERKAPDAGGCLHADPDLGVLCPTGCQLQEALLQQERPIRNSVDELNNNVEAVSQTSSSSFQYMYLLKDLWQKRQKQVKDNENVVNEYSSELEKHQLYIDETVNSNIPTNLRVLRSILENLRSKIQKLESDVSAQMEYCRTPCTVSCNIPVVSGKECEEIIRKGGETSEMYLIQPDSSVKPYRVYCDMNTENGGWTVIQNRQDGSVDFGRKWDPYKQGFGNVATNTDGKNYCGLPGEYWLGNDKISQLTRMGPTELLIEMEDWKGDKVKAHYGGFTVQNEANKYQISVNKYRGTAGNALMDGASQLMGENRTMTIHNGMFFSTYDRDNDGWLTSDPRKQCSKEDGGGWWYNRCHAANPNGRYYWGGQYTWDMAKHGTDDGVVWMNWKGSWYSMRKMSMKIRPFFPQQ
# ARNT-TACC3 inh: disruptors of ARNT/TACC3 protein interaction, primary screen, biochemical, AlphaScreen, single concentration. Transforming acidic coiled-coil-containing protein 3 (Homo sapiens), Q9Y6A5. AlphaScreen His-ARNT PAS-B/GST-TACC3 binding, luminescence; TACC3 fragment carries E629A point mutation. inhibition, % at 9.99 µM. 390,000 tested, 0.66% active. AID 623870, 2012;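 active = mean inhibition of replicates at least 50% and at least half of replicates each reaching 50%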;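 note: 0% = complete ARNT plus TACC3 wells and 100% = ARNT alone without TACC3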
# GRK2 inh: compounds blocking aptamer binding on GRK2 – biochemical, human GRK2, bead flow cytometry, HTS, primary screen; FAM-aptamer displacement from GRK2; inhibition of aptamer binding, % at 10 µM; 330,000 tested, 0.59% active; AID 488847, 2010;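 active = inhibition of aptamer binding above 40%, roughly 3 SD of noise, on plates passing a quality check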;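 note: median bead fluorescence of bound FAM aptamer so fluorescent compounds give negative values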
# CAL PDZ FP-2: CAL PDZ peptide-binding inhibitors, primary screen, biochemical, fluorescence polarization, Cer-tagged CAL PDZ, HTS | purified CAL PDZ, TMR-peptide fluorescence polarization, 1 h | inhibition, % at 20 µM | 330,000 tested, 0.02% active;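 active = highest replicate inhibition of at least 40%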;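 note: plate controls were DMSO neutral control wells for no effect and unlabeled competitor peptide control wells for full effect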
#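 Control set: unlabelled peptide and DMSO controls / Material: purified CerCALP PDZ construct / Timing: 1 h incubation at room temperature before polarization reading / Doses: 20 µM, one dose / Detection: fluorescence polarization (mP)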
# DDE Tn7 FP inh: inhibitors of Tn7 peptide binding to fibrin DD(E), primary screen, biochemical, fluorescence polarization, human fibrin, Tn7 probe | inhibition, % at 8.3 µM | Fibrinogen beta chain (Homo sapiens), P02675 | AID 720508, 2013 | 370,000 tested, 0.13% active | FP displacement of FITC-Tn7 peptide from fibrin DD(E); 0% = median of compound wells per plate;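 active = inhibition above the mean of compounds falling within the control limits plus 3 SD of them, cut at about 14% in these data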;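 note: 0% = plate median of compound wells and 100% = 10 µM Aha-Tn7 peptide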
#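 System: human fibrin DD(E); quantity: Fibrin-DD(E) at 2 µM final; also added: fluorescent Tn7 probe at 0.1 µM; compound dosing: single nominal test concentration of 8.3 µM per compound; schedule: 10 min preincubation, 3 h with tracer, room temperature; detection: fluorescence polarization of the labelled Tn7 tracer; repeats: one replicate per compound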
# An asterisk follows results filed as active; . = not tested or not shown; + = active, no number.
SMILES,CAL PDZ FP-1,DDE Tn6 FP inh,ARNT-TACC3 inh,GRK2 inh,CAL PDZ FP-2,DDE Tn7 FP inh
O=S(=O)(CCc1ccccc1)CS(=O)(=O)CCc1ccccc1,-4,2,2,.,-1,0
Cn1c(=O)cc(OCC(=O)NCCCN2CCN(Cc3ccccc3)CC2)c2ccccc21,39*,3,.,0,0,-8
CN(C)C(=O)c1ccc(NC(=O)c2ccc(-c3ccc(Cl)cc3)o2)cc1,62*,3,-29,1,-3,4
COc1ccc(CCNC(=O)C23CCC(C)(C(=O)C2Br)C3(C)C)cc1OC (stereo not given),-1,3,49*,1,0,-8
O=C(CCCC1=NS(=O)(=O)c2ccccc2N1)NCCc1ccc(Cl)cc1,-6,2,3,0,-1,4
CCNC(=O)[C@@H]1[C@@H](CO)[C@@H]2Cn3c(ccc(-c4ccccc4F)c3=O)[C@H]1N2CC,.,.,-1,.,.,.
O=C(O)c1ccc(S(=O)(=O)N(CCc2ccccc2)Cc2ccc(Cl)cc2)cc1,-8,3,-6,3,-1,-1
CCOc1ccc2nc(N/C(N)=N/C(=S)Nc3ccc(C)c(C)c3)nc(C)c2c1,-1,-1,1,94*,-2,1
CN(Cc1cccc(F)c1)C(=O)C1CC(=O)N(c2ccc3c(c2)OCCO3)C1 (stereo not given),40*,7,2,3,0,6
Cc1cc(SCc2cccc(Cl)c2)nc(=O)[nH]1,55*,3,2,6,-2,1
Cc1ccc(Nc2nc(N)nc(CSc3nccn3C)n2)c(C)c1,38*,1,1,3,-1,-3
COCC(=O)Nc1ccc2c(c1)[C@@H]1C[C@@H](CC(=O)N3CCN(C)CC3)O[C@@H](CO)[C@@H]1O2,.,.,-8,.,.,.
CCC(C)C(CO)NCCCn1cnc2c(OCc3ccccc3)ncnc21 (stereo not given),.,3,.,.,.,-6
Cc1ccc(OCCC(=O)N(CC(=O)Nc2ccccc2C(F)(F)F)Cc2ccco2)cc1,40*,1,3,2,-2,5
Cc1cc(C)c(S(=O)(=O)N(C)CC(=O)NCCN2CCOCC2)c(C)c1,31*,-1,-2,3,-1,-2
N#C[C@H]1[C@H](c2ccc(C#Cc3ccc(F)cc3)cc2)[C@H](CO)N1c1nc(-c2ccccc2)cs1,.,.,-10,.,.,.
O=C(CSC(=S)N1CCCC1)N(Cc1nnc(-c2ccccc2Cl)o1)C1CC1,1,2,.,3,-1,-1
O=C(Cn1cncn1)N/N=C/c1ccncc1,.,10,-7,2,0,5
Cn1c(=O)c(C(=O)NNC(=O)c2ccc(Br)cc2)c(O)c2ccccc21,-5,-1,-1,47*,-1,7
CC(C)Cc1cc(CNC(=O)C2CCC(=O)N(CCc3cccc(F)c3)C2)on1 (stereo not given),-2,2,0,0,-2,-4
CN(C)c1ccc(C=c2c3ccccc3n3c2cc(-c2ccccc2)[n+]3C)cc1,-14,-14,28,.,24,0
C[C@@H]1CN([C@@H](C)CO)C(=O)CCCn2nncc2CO[C@@H]1CN(C)S(=O)(=O)c1ccccc1,.,-6,-37,.,.,0
Cc1cc(C)n2nc(C(=O)NCc3ccccc3)nc2n1,-4,-8,-4,1,-1,-2
O=C(NCc1ccccn1)c1cc(-c2ccccc2)on1,-1,6,-8,1,-3,4
C/C(=N\NC(=O)CCCNc1ccc(C)cc1)c1ccccn1,-18,4,48*,1,0,8
SMILES,CAL PDZ FP-1,DDE Tn6 FP inh,ARNT-TACC3 inh,GRK2 inh,CAL PDZ FP-2,DDE Tn7 FP inh
O=C(O)CNC(=O)CC1S/C(=N/N=C2/NC(=O)CS2)NC1=O (stereo not given),1,0,58*,0,-2,9
O=[N+]([O-])c1cccc(-c2c[n+]3c(n2-c2ccccc2)SCC3)c1,48*,0,-3,0,-1,-10
Cc1[nH]n(-c2ccccc2)c(=O)c1/C=N\NC(=O)C1COc2ccccc2O1 (stereo not given),-7,-8,61*,0,0,-6
C/C(=N\Nc1nc2ccccc2s1)c1ccc(Br)s1,-1,-3,.,2,-1,-2
O=C(COc1ccc2c(c1)OCO2)Nc1nccs1,53*,7,-1,2,0,-7
C[C@@H]1CN([C@H](C)CO)C(=O)c2cc(-c3cncnc3)cnc2O[C@H]1CN(C)C(=O)c1ccccc1F,.,.,+,.,.,.
CCN(CC)S(=O)(=O)c1ccc(N2CCCC2)c(NC(=O)C2CCCCC2)c1,40*,0,-5,1,0,-6
COCC(=O)N1CCC(Oc2ccc(C(=O)NCc3cnc(C)cn3)cc2)CC1,57*,3,-10,1,7,-2
Cc1nc(C)c(C(=O)N2CCCC(CCC(=O)NCc3ccc(F)c(F)c3)C2)s1 (stereo not given),.,0,2,0,-2,0
CC(O)c1cccc(-c2ccc(CN3C[C@]4(CO)O[C@@H](CO)C[C@@H]4S3(=O)=O)cc2)c1 (stereo not given in full),42*,8,-2,0,-1,-2
CN(/C=C/c1c([N+](=O)[O-])c(=O)n(C)c(=O)n1C)c1ccccc1,86*,2,+,4,-7,-4
COCCCNC(=O)/C(C#N)=C/c1ccc(OCC(=O)O)c(OC)c1,5,6,2,44*,0,3
CN(Cc1c(F)cccc1Cl)C(=O)C1CC(=O)N(CCc2ccccc2)C1 (stereo not given),78*,6,-3,1,5,0
COc1ccc(NC(=O)CSc2nnc(-c3ccccn3)n2N)cc1Cl,3,2,2,0,-2,1
CC(C)(C)c1ccc(S(=O)(=O)N2CCCC2C(=O)N2CCN(c3ccccc3)CC2)cc1 (stereo not given),.,-2,.,.,.,3
C[C@@H]1CN([C@@H](C)CO)C(=O)c2cc(NS(=O)(=O)c3ccc(F)cc3)ccc2O[C@H]1CN(C)S(=O)(=O)c1ccc(Cl)cc1,.,.,-3,.,.,.
CCOc1ccc(OCC)c(NC(=O)C2CCCN(S(=O)(=O)c3c(C)noc3C)C2)c1 (stereo not given),33*,-5,12,0,-5,4
COc1ccc(CNC(=O)CSc2cccc3cccnc23)cc1,7,-1,-3,0,0,-9

# Compound activity: PubChem BioAssay, several laboratories
